High-throughput results from PubChem BioAssay.
Shown are actives, neighbours in structure and some others; about 6.4% of the full set was active somewhere.
HUVEC prolif 384: blocks proliferation of human endothelial cells. HUVEC proliferation, CellTiter-Glo luminescence, 72 h; hits give low values. 86,000 compounds, 1.1% hits. viability, % at 10 µM (by protocol). AID 648;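 active means viability at or below 30%; inactive means viability above 30%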;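 further: 100% = median luminescence of DMSO-only cell control wells on each plate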
Jurkat viability: cytotoxicity toward Jurkat cells; AID 463; 56,000 compounds, 1.2% hits; inhibition, % at 4 µM; Jurkat E6.1 viability, ATP luminescence, 48 h;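 active means inhibition above the mean inhibition of all tested compounds plus 3 SD, cut at about 28% in these data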
Fibroblast inh: blocks proliferation of human lung fibroblasts. LL 47 human lung fibroblast viability, ATP luminescence; hits give low values. viability, % at 10 µM. 85,000 compounds, 1.1% hits;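 active means viability at or below 50% in the single dose screen; inactive means viability above 50%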;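 further: compound exposure lasted 72 h before the ATP readout; 100% = median luminescence of untreated cell-only wells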
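Material: human lung fibroblast line LL 47, low passage; Evaluation: viability percentage against median untreated-cell control; Buffer or medium: 15% FBS in IMEM; Incubation: 72 h compound exposure at 37 °C after overnight plating; Dosing: 0.1% DMSO in all compound wells; Measured by: CellTiter-Glo luminescence.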
E coli WT exp: blocks growth of wild type E. coli BW25113. OD600 absorbance. growth inhibition, % at 100 µM. 98,000 compounds, 0.15% hits. AID 710;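 active means growth inhibition above about 50% at one test dose, limit read from the data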;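 further: growth measured after 20 h incubation at 37 °C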
H69AR inhibit: blocks growth of human H69AR lung tumor cells; H69AR lung tumor viability, ATP luminescence, 72 h; hits give low values; viability, % at 10 µM; 85,000 compounds, 6% hits;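 active means viability at or below 40%; inactive means viability above 40%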;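 further: multidrug resistant small cell line overexpressing MRP-1 efflux transporter; 100% = mean luminescence of untreated control wells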
Ecoli tolC: growth inhibitors of E. coli BW25113 tolC mutant; 65,000 compounds, 2.2% hits; AID 573; growth inhibition, % at 10 µM (by protocol); OD615;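 active means growth inhibition at or above a cutoff equal to the mean over every tested compound plus 3 SD, cut at about 60% in these data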;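 further: growth measured after 20 h incubation at 37 °C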
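Test system: tolC-deleted E. coli BW25113; medium: LB with kanamycin 50 µg/mL; compound: single-point testing at 10 µM; incubation: 20 h compound exposure of bacteria at 37 °C; signal: OD at 615 nm; evaluation: growth inhibition in percent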
* = called active by the depositor; / = no result shown.

SMILES | HUVEC prolif 384 | Jurkat viability | Fibroblast inh | E coli WT exp | H69AR inhibit | Ecoli tolC
O=C(CCn1c(SCC(=O)NCc2ccco2)nc2ccccc2c1=O)NCCc1ccccc1 | 91.0 | / | 102.7 | -11.0 | 97.0 | 7.6
CCc1ccc(Nc2cc(=O)n(C3CCCCC3)c(=O)[nH]2)cc1 | 68.6 | -0.1 | 85.1 | -1.0 | 15.8* | 51.8
COc1ccc(NC(=O)Nc2c(C)n(-c3ccccc3)c(=O)n2C)cc1OC | 103.8 | -4.3 | 96.2 | -5.0 | 95.6 | -4.0
CN=C1SC(CC(=O)Nc2sc3c(c2C#N)CCCC3)C(=O)N1C (centres undefined) | 87.4 | / | 98.0 | -3.0 | 20.5* | 8.7
Cc1ccc(/C=N/Nc2ncc(Cl)cc2Cl)s1 | 62.0 | / | 47.5* | -6.0 | 49.6 | /
CC1=C(SCCC#N)S/C(=C2\SC(C)=C(SCCC#N)S2)S1 | 18.6* | -2.7 | 100.1 | -3.0 | 26.1* | 3.2
COc1ccc(N=CC2=C(O)c3ccccc3C2=O)cc1 | 83.2 | / | 104.5 | -5.0 | 34.9* | /
COc1cccc(/C=N/n2c(N)c(S(=O)(=O)c3cccs3)c3nc4ccccc4nc32)c1OC | / | / | / | 3.0 | / | /
O=c1c2ccc([N+](=O)[O-])c3cccc(c32)c2nc3ccccc3n12 | / | / | / | 0.0 | / | /
CCN(CC)c1ccc(-c2nn3c(-c4n[nH]c5c4CCC5)nnc3s2)cc1 | 33.1 | 97.2* | 44.7* | -2.0 | 21.7* | 74.5*
Cc1nc(NC(=O)c2ccccc2)sc1-c1csc(NCc2ccco2)n1 | 66.6 | 6.3 | 87.7 | -16.0 | 17.8* | 58.5
CN(NC(=O)NN)c1ncc(C(F)(F)F)cc1Cl | / | / | / | 15.0 | / | /
CCn1c2ccccc2c2cc(NC(=O)C3CCN(S(=O)(=O)c4cccs4)CC3)ccc21 | 39.0 | / | 92.4 | / | 21.0* | 8.3
COc1ccc(Cl)cc1N1Cc2ccccc2C1 | 89.6 | / | 96.0 | -13.0 | 99.8 | /
CS(=O)(=O)c1ncc(Cl)c(C(=O)Nc2ccc(N3CCOCC3)cc2)n1 | 36.7 | 62.4* | / | 9.0 | 0.2* | 19.4
COc1ccc(N(CC(=O)Nc2cc(Cl)ccc2OC)S(=O)(=O)c2c(C)noc2C)cc1 | 42.0 | 88.3* | 48.5* | -9.0 | 24.1* | 23.5
CN(C)c1nc(-c2ccccn2)nnc1-c1ccccc1 | 11.2* | / | 13.2* | 36.0 | 53.5 | /
O=C1CN(C(=O)CCN2CCOCC2)C(c2ccccc2)c2cc(Br)ccc2N1 (centres undefined) | 86.8 | -3.0 | 103.6 | -15.0 | 93.2 | -5.0
O=C(CCSCCC(=O)NCc1ccccc1)NCc1ccccc1 | 104.4 | / | 99.5 | 0.0 | 100.4 | /
CCOC(=O)c1ccc(N2C(=O)c3n[nH]c(C)c3C2c2ccc(OC)c(OC)c2)cc1 (centres undefined) | 87.3 | 5.9 | 99.1 | 11.0 | 85.1 | 8.4
CCCN(CCC)CCNC(=O)C1CCN(Cc2nc(-c3ccc(Cl)cc3)oc2C)CC1 | 9.9* | 2.3 | 36.5* | 10.0 | 59.0 | -3.4
COC(=O)C1=C(C)NC2=C(C(=O)CC(c3cccs3)C2)C1c1ccsc1 (centres undefined) | 71.3 | / | 68.8 | -2.0 | 23.6* | 28.7
Cc1ccc(NCC(=O)c2ccccc2)cc1Cl | / | / | / | -2.0 | / | /
Cc1ccc2oc(-c3ccccc3)nc2c1 | 95.9 | / | 92.8 | 2.0 | 97.0 | /
CC(=O)CC1OC(=O)C(Br)=C1NCc1ccccc1 (centres undefined) | / | 48.8* | / | 0.0 | / | -9.5
SMILES | HUVEC prolif 384 | Jurkat viability | Fibroblast inh | E coli WT exp | H69AR inhibit | Ecoli tolC
COC(=O)c1c(C)oc(C)c(C(=O)OC)c1=O | 103.9 | 0.8 | 100.3 | 5.0 | 92.7 | -25.5
CCCc1nc2ccccc2n1CCOC | 92.8 | / | 95.1 | 4.0 | 91.2 | /
CCCc1nc(SCC(=O)Nc2cc(C)on2)c2ccccc2n1 | 84.1 | -0.4 | 83.6 | -2.0 | 32.3* | -1.9
CCOc1ccccc1NC(=O)/C=C/C(N)=O | 95.4 | / | 89.6 | -2.0 | 1.3* | /
CN1C(=O)CSc2ccc(NC(=O)N3CCOCC3)cc21 | 84.5 | / | 103.0 | -1.0 | 98.9 | 8.9
O=C(CN(Cc1cccs1)C(=O)CNS(=O)(=O)c1ccc(F)cc1)NCc1ccco1 | 101.2 | -4.7 | 96.4 | 5.0 | 93.2 | -17.2
O=C(Nc1ccc(OC(=O)c2cccs2)cc1)c1ccco1 | 88.3 | / | 104.9 | -5.0 | 94.2 | -3.9
CCOc1cccc(OCCOCCN(C)Cc2ccccc2)c1 | 88.7 | 4.7 | 94.2 | 9.0 | 90.0 | 17.1
CC(C)C(OC(=O)c1ccco1)C(=O)NCc1ccco1 (centres undefined) | 98.3 | -4.7 | 91.3 | -12.0 | 79.8 | -10.6
O=C(Nc1ccc(Cl)c(Cl)c1)OCc1cccnc1 | 81.1 | -9.5 | 97.7 | 21.0 | 93.7 | 91.9*
C#CCOC(=O)CCC(=O)NCCc1ccccc1 | 91.6 | 3.1 | 101.2 | 2.0 | 92.8 | -10.9
COc1ccc(-c2nnc(SCc3nnc(-c4ccccc4)o3)n2-c2ccccc2)cc1 | 41.5 | -6.0 | 85.2 | 2.0 | 2.6* | 3.2
Cc1nc2ccccn2c1-c1csc(NCc2ccco2)n1 | 97.8 | 31.5* | 90.9 | 20.0 | 77.9 | 30.4
CCOc1ccccc1N1CCN(Cc2cccc(OC)c2O)CC1 | 107.7 | 3.9 | 100.6 | 0.0 | 88.0 | 5.0
CCOC(=O)C1=C(C)NC2=C(C(=O)CC(c3cccs3)C2)C1c1cccs1 (centres undefined) | 41.5 | / | 57.5 | / | 15.0* | /
Cc1cc(NC(=O)CSc2nc(CCC3CCCC3)nc3ccccc23)no1 | / | -4.6 | / | -17.0 | / | 15.0
CCCn1c(NC(=O)c2cccc(C)c2C)nc2ccccc21 | 52.8 | / | 56.0 | 6.0 | 25.1* | /
CC(=O)Nc1ccc(N2C(C(C)=O)=NN(c3ccccc3)C2c2cccs2)cc1 (centres undefined) | 104.2 | / | 101.9 | -6.0 | 79.5 | /
CC1CCCN(C(=O)c2ccc(S(=O)(=O)N3CCC(c4nc5ccccc5s4)CC3)cc2)C1 (centres undefined) | 88.6 | / | 88.0 | / | 32.0* | /
COc1cccc(NC(=O)c2ccncc2)c1 | 94.2 | 3.2 | 108.8 | -1.0 | 100.3 | 2.8
COc1ccc(-n2nnnc2S(=O)(=O)Cc2ccc(C(=O)O)cc2)cc1 | 76.0 | 6.7 | 84.6 | 4.0 | 50.0 | 4.8
Cc1cccc(-c2noc(C3CCCCC3)n2)c1 | 103.7 | -4.6 | 101.2 | 7.0 | 101.3 | -5.9
O=C(c1cc(-c2cccnc2)nc2ccc(Br)cc12)N1CCN(c2ncccn2)CC1 | 51.0 | -2.7 | 80.1 | -16.0 | 5.3* | 18.0
O=C(Nc1nc2cc3c(cc2s1)OCO3)C1=COCCO1 | 49.6 | 32.4 | 80.5 | / | 25.5* | 3.7
COc1ccc(CCNC(=O)C2CCN(C(=O)N(C)C)CC2)cc1OC | 83.2 | -10.2 | 105.0 | 11.0 | 98.5 | -8.8
